Test results reported in EPA's CvTdb concentration-time database.

Tests used:
Rat [1] = assay: concentration in kidney after dosing; conditions: 3360 h; dosed: Perfluorodecanoic acid; 10 mg/kg; oral; Male; Harlan Sprague Dawley
Rat [2] = assay: concentration in kidney after dosing; conditions: 1848 h; dosed: Perfluorodecanoic acid; 10 mg/kg; oral; Male; Harlan Sprague Dawley
Rat [3] = assay: concentration in liver after dosing; conditions: 1 h; dosed: Perfluorodecanoic acid; 10 mg/kg; oral; Male; Harlan Sprague Dawley
Rat [4] = assay: concentration in liver after dosing; conditions: 864 h; dosed: Perfluorodecanoic acid; 10 mg/kg; oral; Male; Harlan Sprague Dawley
Rat [5] = assay: concentration in plasma after dosing; conditions: dosed: dichloroacetic acid, 100 mg/kg, oral, Male, F344
Rat [6] = assay: concentration in plasma after dosing; conditions: 0.25 h; dosed: Primidone; 80 mg/kg; oral; Female; Harlan Sprague-Dawley
Rat [7] = assay: concentration in plasma after dosing; conditions: 1.5 h; dosed: Primidone; 80 mg/kg; oral; Male; F344
Rat [8] = assay: concentration in plasma after dosing; conditions: 1.5 h; dosed: Primidone; 30 mg/kg; oral; Male; F344
Rat [9] = assay: concentration in plasma after dosing; conditions: 6 h; dosed: Primidone; 80 mg/kg; oral; Male; F344
Rat [10] = assay: concentration in plasma after dosing; conditions: 18 h; dosed: Primidone; 80 mg/kg; oral; Female; F344
Rat [11] = assay: concentration in plasma after dosing; conditions: 3 h; dosed: Wyeth-14643; 2.0 mg/kg; oral; Male; Sprague-Dawley
Rat [12] = assay: concentration in plasma after dosing; conditions: 5 h; dosed: Wyeth-14643; 1.0 mg/kg; oral; Male; Sprague-Dawley
human = assay: concentration in urine after dosing; conditions: dosed: trichloroethylene, inhalation, duration: 2 hr - 20 min
Outline: (§1)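 Points were largely digitised from plot screenshots with WebPlotDigitizer or otherwise copied from tables, and they remain in the units each source reported. They come from published in vivo toxicokinetic studies and two structured collections. Sampling and analytical methods follow each source and were often not reported.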

dog = assay: concentration in urine after dosing; conditions: dosed: trichloroethylene, 100 ppm, inhalation, duration: 6 hr, male, beagle
Outline: as §1

Rat [13] = assay: concentration in liver after dosing; conditions: 6 h; dosed: Fluorotelomer alcohol 8+2; 24 mg/kg; oral; Male; Harlan Sprague Dawley
Rat [14] = assay: concentration in liver after dosing; conditions: 1 h; dosed: Fluorotelomer alcohol 8+2; 24 mg/kg; oral; Male; Harlan Sprague Dawley
Rat [15] = assay: concentration in plasma after dosing; conditions: 4 h; dosed: Thiodiglycolic Acid; 20 mg/kg; iv; Female; Harlan Sprague Dawley
Rat [16] = assay: concentration in thymus after dosing; conditions: 6.667 h; dosed: Thiodiglycolic Acid; 20 mg/kg; iv; Female; Harlan Sprague Dawley
Rat [17] = assay: concentration in thymus after dosing; conditions: 6.667 h; dosed: Thiodiglycolic Acid; 20 mg/kg; iv; Female; Harlan Sprague Dawley; remark: listed apart in the source
Rat [18] = assay: concentration in thymus after dosing; conditions: 10 h; dosed: Thiodiglycolic Acid; 20 mg/kg; iv; Female; Harlan Sprague Dawley
Rat [19] = assay: concentration in heart after dosing; conditions: 10 min; dosed: Thiodiglycolic Acid; 20 mg/kg; iv; Male; F344
Rat [20] = assay: concentration in plasma after dosing; conditions: 2 h; dosed: Thiodiglycolic Acid; 20 mg/kg; iv; Male; Harlan Sprague Dawley
Rat [21] = assay: concentration in liver after dosing; conditions: 20 min; dosed: Bis 2-Chloroethoxy Methane; 20 mg/kg; iv; Female; F344
Rat [22] = assay: concentration in thymus after dosing; conditions: 8 h; dosed: Bis 2-Chloroethoxy Methane; 20 mg/kg; iv; Female; Harlan Sprague-Dawley
Rat [23] = assay: concentration in heart after dosing; conditions: 4 h; dosed: Bis 2-Chloroethoxy Methane; 20 mg/kg; iv; Male; F344
Rat [24] = assay: concentration in thymus after dosing; conditions: 1 h; dosed: Bis 2-Chloroethoxy Methane; 20 mg/kg; iv; Male; F344
Rat [25] = assay: concentration in plasma after dosing; conditions: 10 min; dosed: Bis 2-Chloroethoxy Methane; 20 mg/kg; iv; Male; F344
Rat [26] = assay: concentration in heart after dosing; conditions: 1 h; dosed: Bis 2-Chloroethoxy Methane; 20 mg/kg; iv; Male; F344
Rat [27] = assay: concentration in plasma after dosing; conditions: 10 min; dosed: Bis 2-Chloroethoxy Methane; 20 mg/kg; iv; Female; F344
Rat [28] = assay: concentration in liver after dosing; conditions: 2 h; dosed: Bis 2-Chloroethoxy Methane; 20 mg/kg; iv; Male; F344
Rat [29] = assay: concentration in plasma after dosing; conditions: 5 min; dosed: Di-n-butyl phthalate; 20 mg/kg; iv; Male; Sprague-Dawley
Rat [30] = assay: concentration in plasma after dosing; conditions: 3 h; dosed: Di-n-butyl phthalate; 100 mg/kg; oral; Male; Sprague-Dawley
Rat [31] = assay: concentration in plasma after dosing; conditions: 5 min; dosed: Di-n-butyl phthalate; 50 mg/kg; oral; Male; Sprague-Dawley
Rat [32] = assay: concentration in plasma after dosing; conditions: 2 h; dosed: Di-n-butyl phthalate; 20 mg/kg; iv; Male; Sprague-Dawley
Rat [33] = assay: concentration in plasma after dosing; conditions: 20 h; dosed: Di-n-butyl phthalate; 200 mg/kg; oral; Male; Sprague-Dawley

Work on `O=C(O)C(F)(F)C(F)(F)C(F)(F)C(F)(F)C(F)(F)C(F)(F)C(F)(F)C(F)(F)C(F)(F)F` [Perfluorodecanoic acid] yielded a concentration in kidney (Rat [1]) of 1240 ng/g, a concentration in kidney (Rat [2]) of 4700 ng/g and a concentration in liver (Rat [3]) of 58100 ng/g. It also gave a concentration in liver (Rat [4]) of 54300 ng/g.
Compound `O=C(O)C(Cl)Cl` [dichloroacetic acid] has a concentration in plasma (Rat [5]; 2 min) of 2560 ng/mL and a concentration in plasma (Rat [5]; 1.25 h) of 43500 ng/mL.
Work on `CCC1(c2ccccc2)C(=O)NC(=O)NC1=O` [Phenobarbital] yielded a concentration in plasma (Rat [6]) of 400 ng/mL, a concentration in plasma (Rat [7]) of 3100 ng/mL and a concentration in plasma (Rat [8]) of 1940 ng/mL. It also gave a concentration in plasma (Rat [9]) of 5320 ng/mL and a concentration in plasma (Rat [10]) of 1900 ng/mL.
With `Cc1cccc(Nc2cc(Cl)nc(SCC(=O)O)n2)c1C` the concentration in plasma (Rat [11]) was 426 ng/mL and the concentration in plasma (Rat [12]) was 118 ng/mL.
`O=C(O)C(Cl)(Cl)Cl` [trichloroacetic acid] showed a concentration in urine (human; 2.667 h, 1348 mg) of 6.6 mg/kg, a concentration in urine (human; 2.667 h, 1681 mg) of 4.3 mg/kg and a concentration in urine (human; 2.667 h, 3907 mg) of 3 mg/kg. For the same compound, the concentration in urine (human; 6.667 h, 1348 mg) was 14.2 mg/kg, the concentration in urine (human; 6.667 h, 1681 mg) was 10.6 mg/kg and the concentration in urine (human; 6.667 h, 3907 mg) was 14.2 mg/kg. It also gave a concentration in urine (human; 10.67 h, 1348 mg) of 15.6 mg/kg, a concentration in urine (human; 10.67 h, 1681 mg) of 22.2 mg/kg and a concentration in urine (human; 10.67 h, 3907 mg) of 22.9 mg/kg. It also gave a concentration in urine (human; 19.67 h, 1348 mg) of 21.1 mg/kg, a concentration in urine (human; 19.67 h, 1681 mg) of 24.9 mg/kg and a concentration in urine (human; 19.67 h, 3907 mg) of 26.7 mg/kg. For the same compound, the concentration in urine (dog; 24 h) was 32600 ng/mL, the concentration in urine (dog; 48 h) was 92800 ng/mL and the concentration in urine (dog; 72 h) was 204000 ng/mL. For the same compound, the concentration in urine (dog; 96 h) was 386000 ng/mL and the concentration in urine (dog; 120 h) was 228000 ng/mL.
`OCCC(F)(F)C(F)(F)C(F)(F)C(F)(F)C(F)(F)C(F)(F)C(F)(F)C(F)(F)F` [Fluorotelomer alcohol 8+2] was tested, and the concentration in liver (Rat [13]) was 1250 ng/g and the concentration in liver (Rat [14]) was 4670 ng/g.
Compound `O=C(O)CSCC(=O)O` [Thiodiglycolic Acid] has a concentration in plasma (Rat [15]) of 324 ng/mL, a concentration in thymus (Rat [16]) of 335 ng/g and a concentration in thymus (Rat [17]) of 391 ng/g. For the same compound, the concentration in thymus (Rat [18]) was 254 ng/g, the concentration in heart (Rat [19]) was 8210 ng/g and the concentration in plasma (Rat [20]) was 934 ng/mL.
Work on `ClCCOCOCCCl` [Bis 2-Chloroethoxy Methane] yielded a concentration in liver (Rat [21]) of 1090 ng/g, a concentration in thymus (Rat [22]) of 13.1 ng/g and a concentration in heart (Rat [23]) of 112 ng/g. For the same compound, the concentration in thymus (Rat [24]) was 7380 ng/g, the concentration in plasma (Rat [25]) was 11000 ng/mL and the concentration in heart (Rat [26]) was 1380 ng/g. For the same compound, the concentration in plasma (Rat [27]) was 9470 ng/mL and the concentration in liver (Rat [28]) was 135 ng/g.
In the case of `CCCCOC(=O)c1ccccc1C(=O)O` [Mono-n-butyl phthalate], the concentration in plasma (Rat [29]) is reported as 22800 ng/mL, the concentration in plasma (Rat [30]) is reported as 6970 ng/mL and the concentration in plasma (Rat [31]) is reported as 2400 ng/mL. It also gave a concentration in plasma (Rat [32]) of 1670 ng/mL and a concentration in plasma (Rat [33]) of 1870 ng/mL.
